Measurements published in ChEMBL document CHEMBL1221279, “Synthesis, biological evaluation, and structure-activity relationship study of novel cytotoxic aza-caffeic acid derivatives” (Bioorg Med Chem, 2010).
Active and inactive are the calls of the source. The calls are words filed in the database; no cut-off is given here.

Experiments:
[1] = Cytotoxicity against human Bel7404 cells after 72 hrs by MTT assay; format: functional, cell-based; conditions: BEL-7404, 72 h
Outline: (§1)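 Cells grown in MEM with 10% fetal calf serum, penicillin and streptomycin at 37 °C, 5% CO2. Exponentially growing cells seeded in quadruplicate at 5 × 10³ per well and left 24 h before compounds (DMSO stocks) were added. After 72 h exposure, MTT added for 4 h at 37 °C, formazan dissolved in DMSO, read at 570 nm. IC50 read graphically from dose–response curves.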

HL-60 = assay: Cytotoxicity against human HL60 cells after 72 hrs by MTT assay; format: functional, cell-based; conditions: HL-60, 72 h; outline: as §1
HeLa = assay: Cytotoxicity against human HeLa cells after 72 hrs by MTT assay; format: functional, cell-based; outline: as §1
CNE = assay: Cytotoxicity against human CNE cells after 72 hrs by MTT assay; format: functional, cell-based; outline: as §1
PC-3 = assay: Cytotoxicity against human PC3 cells after 72 hrs by MTT assay; format: functional, cell-based; conditions: PC-3, 72 h; outline: as §1
K562 [2] = assay: Cytotoxicity against human K562 cells after 72 hrs by MTT assay; format: functional, cell-based; conditions: for IC50: K562, 72 h; outline: as §1
[3] = Cytotoxicity against human ECA109 cells after 72 hrs by MTT assay; format: functional, cell-based; conditions: ECa-109, 72 h; outline: as §1
[4] = Cytotoxicity against human LS 174T cells after 72 hrs by MTT assay; format: functional, cell-based; conditions: LS174T; outline: as §1
KB = assay: Cytotoxicity against human KB cells after 72 hrs by MTT assay; format: functional, cell-based; outline: as §1
A549 = assay: Cytotoxicity against human A549 cells after 72 hrs by MTT assay; format: functional, cell-based; conditions: A549, 72 h; outline: as §1
BGC-823 = assay: Cytotoxicity against human BGC823 cells after 72 hrs by MTT assay; format: functional, cell-based; conditions: BGC-823, 72 h; outline: as §1
[5] = Cytotoxicity against human HO8910 cells after 72 hrs by MTT assay; format: functional, cell-based; conditions: HO-8910, 72 h; outline: as §1
K562 [6] = assay: Cytotoxicity against human K562 cells at up to 8 uM by MTT assay; format: functional, cell-based; conditions: TDE = time-dependent effect
Outline: (§2)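 K562 cells grown in MEM with 10% fetal calf serum at 37 °C, 5% CO2, seeded in quadruplicate at 5 × 10³ per well. After 24 h, exposed to a range of concentrations for 48 or 72 h. MTT added for 4 h, formazan dissolved in DMSO, read at 570 nm. Viability expressed as % of untreated control, mean S.D. of at least three independent experiments.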

K562 [7] = assay: Cytotoxicity against human K562 cells assessed as reduction of cell viability at 8 uM after 72 hrs by MTT assay relative to control; format: functional; outline: as §2
K562 [8] = assay: Induction of apoptosis in human K562 cells using Annexin V/PI staining at 8 uM after 72 hrs by flow cytometry relative to control (reference value: 5.45%); format: functional
K562 [9] = assay: Induction of apoptosis in human K562 cells using Annexin V/PI staining at 0.5 uM after 48 hrs by flow cytometry relative to control (reference value: 4.17%); format: functional
K562 [10] = assay: Induction of apoptosis in human K562 cells using Annexin V/PI staining at 0.5 uM after 72 hrs by flow cytometry relative to control (reference value: 5.45%); format: functional
K562 [11] = assay: Induction of apoptosis in human K562 cells using Annexin V/PI staining at 2 uM after 48 hrs by flow cytometry relative to control (reference value: 4.17%); format: functional
K562 [12] = assay: Induction of apoptosis in human K562 cells using Annexin V/PI staining at 2 uM after 72 hrs by flow cytometry relative to control (reference value: 5.45%); format: functional
K562 [13] = assay: Induction of apoptosis in human K562 cells using Annexin V/PI staining at 8 uM after 48 hrs by flow cytometry relative to control (reference value: 4.17%); format: functional
K562 [14] = assay: Induction of apoptosis in human K562 cells assessed as up-regulation of caspase 3 expression at up to 8 uM after 48 hrs by Western blotting; format: functional, cell-based
Outline: (§3)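 K562 cells treated for 48 h at the indicated concentrations, then lysed in Tris-HCl pH 7.5/NaCl buffer with protease inhibitors. Protein measured by Lowry assay. 40 µg total protein run on SDS–PAGE and blotted to PVDF. Probed overnight at 4 °C with anti-caspase-3, anti-Bax, anti-Bcl-2 and anti-β-actin, with HRP secondary and chemiluminescence. Bands quantified by densitometry, at least three independent experiments.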

K562 [15] = assay: Induction of apoptosis in human K562 cells assessed as increase of Bax/Bcl-2 ratio after 48 hrs by Western blotting; format: functional, cell-based; outline: as §3

Row | SMILES | IC50 [1] [µM] | IC50 (HL-60) [µM] | IC50 (HeLa) [µM] | IC50 (CNE) [µM] | IC50 (PC-3) [µM] | IC50 (K562 [2]) [µM] | IC50 [3] [µM] | IC50 [4] [µM] | IC50 (KB) [µM] | IC50 (A549) [µM] | IC50 (BGC-823) [µM] | IC50 [5] [µM] | other results
1 | CCOc1ccc(COc2c(OC)cc(/C=C/C(=O)N3CCN(Cc4ccc(Cl)c(Cl)c4)CC3)cc2OC)cc1 | 2 | > 200 | > 200 | > 200 | > 200 | 1.7 | 1.1 | > 200 | 0.2 | 63.4 | > 200 | > 200 | Activity (K562 [2]): Dose-dependent effect; Activity (K562 [6]): tde; Activity (K562 [7]): 37.9%; Activity (K562 [8]): 20.38%; Activity (K562 [9]): 8.26%; Activity (K562 [10]): 13.71%; Activity (K562 [11]): 10.95%; Activity (K562 [12]): 17.82%; Activity (K562 [13]): 14.83%; Activity (K562 [14]): Active; Activity (K562 [15]): Dose-dependent effect
2 | COc1ccc(/C=C/C(=O)N2CCN(Cc3ccc(Cl)c(Cl)c3)CC2)cc1OC | 85.7 | 140 | 76.6 | > 200 | > 200 | 70.8 | > 200 | > 200 | 69.2 | > 200 | > 200 | 121 | –
3 | COCOc1ccc(/C=C/C(=O)NCCN2CCOCC2)cc1OCOC | > 200 | > 200 | > 200 | > 200 | > 200 | > 200 | > 200 | > 200 | > 200 | > 200 | > 200 | > 200 | –
4 | COCOc1ccc(/C=C/C(=O)N2CCN(Cc3ccc(Cl)c(Cl)c3)CC2)cc1OCOC | > 200 | 31 | 29.1 | > 200 | 7.4 | 19.3 | 7.4 | 139 | 3.7 | 107 | 64.4 | 69.7 | –
5 | O=C(/C=C/c1ccccc1)NNC(=O)c1ccccc1O | 21.2 | 39.3 | 73.1 | 43.7 | 40.9 | 0.9 | 41.4 | 20.1 | 20.1 | 72.6 | 46 | 190 | –
